Rows were chosen to be rich in hits. Some 3.7% of all compounds tested hit in one or more screens of this group.
Kir21 inh: Kir2.1 (mouse) channel inhibition | actives 0.85% (n = 310,000) | HEK293-Kir2.1, FluxOR thallium flux fluorescence; stronger effect = lower value | B-score at 10 µM;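 active = fluorescence ratio B-score at or below minus 3 SD of library scores, with starting-brightness B-score within 2 SD, cut at about -4.2 in these data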;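 note: channel flux triggered by added potassium and thallium sulfate stimulus; B-score of peak minus minimum fluorescence over baseline after thallium stimulus; more negative B-score means stronger Kir2.1 block with less thallium influx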
Target sequence (P35561 whole entry, looked up): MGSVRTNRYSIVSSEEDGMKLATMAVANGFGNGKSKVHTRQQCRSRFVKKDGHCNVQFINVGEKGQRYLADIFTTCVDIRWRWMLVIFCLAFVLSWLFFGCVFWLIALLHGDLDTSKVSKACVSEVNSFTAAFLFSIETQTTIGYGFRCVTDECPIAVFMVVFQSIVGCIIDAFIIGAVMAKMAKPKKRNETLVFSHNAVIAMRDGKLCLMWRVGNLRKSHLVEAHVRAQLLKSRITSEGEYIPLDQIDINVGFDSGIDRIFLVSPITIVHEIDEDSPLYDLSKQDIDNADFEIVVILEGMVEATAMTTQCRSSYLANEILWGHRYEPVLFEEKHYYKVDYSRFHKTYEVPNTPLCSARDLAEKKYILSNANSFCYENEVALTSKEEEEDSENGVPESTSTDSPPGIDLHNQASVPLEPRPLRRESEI
hERG protect: hERG (human) protection from proarrhythmic block | CHO-hERG, FluxOR thallium flux, dofetilide IC70 present | Q12809 | actives 0.51% (n = 310,000) | activation (rescue from dofetilide block), less the hit threshold, % at 10 µM;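 active = activation above the mean of controls blocked by dofetilide plus 5 SD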;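 note: thallium influx through hERG after potassium depolarization seen as dye fluorescence rise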
KCNK3 inh: human KCNK3 channel inhibition, primary screen | O14649 | CHO-KCNK3 thallium flux, FluxOR fluorescence; stronger effect = lower value | B-score at 10 µM | actives 0.84% (n = 340,000);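 active = B-score under library mean minus 4 SD, starting fluorescence ratio at most library mean plus 5 SD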;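 note: more negative B-score means stronger inhibition of thallium flux through KCNK3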
KCNK9 inh: inhibitors of human KCNK9 two-pore domain potassium channel. Q9NPC2. HEK293 KCNK9, FluxOR thallium flux fluorescence; stronger effect = lower value. B-score at 10 µM. actives 1.2% (n = 310,000). AID 488922;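 active = ratio B-score over 3 SD below the library mean, with starting fluorescence within 5 SD of its mean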;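 note: negative B-score means less thallium flux so channel inhibition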
KCNQ1 inh: blocks the human KCNQ1 potassium channel | P51787 | CHO-K1 KCNQ1, FluxOR thallium flux fluorescence; stronger effect = higher value | B-score at 10 µM | actives 1.3% (n = 310,000);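 active = compounds whose thallium flux B-score, printed positive for inhibition, exceeds three library SD while starting fluorescence stays within three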;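 note: channel opened by potassium depolarization with thallium stimulus after 20 min compound exposure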
KCNQ1 act: potentiates or activates the human KCNQ1 potassium channel. P51787. CHO-K1 KCNQ1, thallium flux FluxOR fluorescence; stronger effect = higher value. B-score at 10 µM. actives 0.35% (n = 310,000). AID 2648;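 active = fluorescence ratio B-score, a plate-corrected score, at least three library SD, with initial intensity B-score within 5 SD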
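Schedule – 37 °C overnight plating, 90-min dark dye load, 20-min compound pretreatment · System – stable KCNQ1 CHO-K1 line · Probe or stimulus – thallium- and potassium-containing depolarizing buffer · Measured by – kinetic FluxOR fluorescence, 10 s baseline plus 110 s post-stimulus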
The depositor's hits bear a star; i = inactive; nt = not tested or not shown.

SMILES | Kir21 inh | hERG protect | KCNK3 inh | KCNK9 inh | KCNQ1 inh | KCNQ1 act
O=C(C[n+]1ccc(-c2cc(C(=O)Nc3cccc(C(F)(F)F)c3)c3ccccc3n2)cc1)c1cccc([N+](=O)[O-])c1 | -1.26 | -20.2 | i | i | 7* | i
COc1ccc(CN2CCN(CC(O)Cn3c4ccccc4c4ccccc43)CC2)cc1 (configuration not stated) | -4.42* | -25.1 | i | i | i | i
CCCn1c(-c2ccccc2)cc(SC)c(C#N)c1=O | 0.03 | -3.6 | i | i | i | i
COc1ccc(S(=O)(=O)Nc2ccccc2)cc1 | 0.67 | -7.5 | i | i | i | i
CC(C)=CCC/C(C)=C/CNC(=O)C[C@H]1C[C@H](C(=O)N(C(C)C)C(C)C)[C@@]2(C)c3[nH]c4cc(CCC(=O)N(C)C)ccc4c3CCN2C1=O | nt | nt | i | nt | nt | nt
COc1ccc(-c2nnc(CSc3nc4ccccc4c(=O)n3CC(C)C)o2)cc1OC | -0.86 | -5.0 | -9.51* | i | i | i
Cc1nn2c(c1-c1ccc(Cl)cc1)N=C(c1ccco1)CC2c1ccccc1 (configuration not stated) | 0.37 | -4.6 | i | -6.68* | 7* | i
CCC(NC(=O)c1oc2ccccc2c1COC)c1ccc(OC)cc1 (configuration not stated) | -5.66* | -9.8 | i | i | i | i
N#C/C(=C\c1ccc(-c2ccccc2[N+](=O)[O-])o1)C(=O)Nc1nc(-c2cccs2)cs1 | 0.27 | 12.2* | i | i | i | i
COc1cccc(-n2c(=O)n(Cc3ccccc3)c(=O)c3[nH]cnc32)c1 | 1.25 | -12.7 | i | i | i | i
COc1ccc(Cl)cc1NCCC(O)c1ccc(F)cc1 (configuration not stated) | -4.79* | -9.2 | i | i | i | i
COc1ccc(C(=O)CC(=O)C(=O)Nc2ccc(C)c(Cl)c2)cc1 | -0.2 | 16.6* | i | i | i | 9*
Cc1cc(C)c2nc(SC(C)C#N)cc(C)c2c1 (configuration not stated) | 0.95 | -7.2 | i | i | i | i
Cc1ccc(O)c(CNc2nc3ccccc3n2C(C)C)c1 | 0.42 | -4.2 | i | i | i | i
CCOc1cc(/C=N/NC(=O)CN2CCCCC2)ccc1OCc1ccccc1 | -2.05 | -9.8 | i | i | i | i
O=C(N/N=C/c1cc([N+](=O)[O-])ccc1O)c1ccc(COc2ccc3c(c2)CCC3)o1 | -1.19 | 14.2* | i | i | i | i
N#Cc1c(SCc2ccccc2)sc(C(=O)c2ccccc2)c1N | -0.4 | -9.7 | i | i | i | i
O=C(Nc1nnc(Cc2ccccc2)s1)C1CCN(C(=O)c2ccco2)CC1 | 0.43 | -5.6 | i | i | i | i
O=C(CC1C(=O)NCCN1Cc1ccccc1C(F)(F)F)NCCN1CCCCC1=O (configuration not stated) | 0.03 | -7.6 | i | i | i | i
Cc1oc(/N=C/c2ccc(F)cc2)c(C#N)c1C | 0.57 | 7.7* | i | i | i | i
O=C(NNC(=O)c1cc(-c2ccncc2)nc2ccccc12)Nc1ccc(F)cc1 | 1.07 | -8.0 | i | i | i | i
C=C(C)CC1(NC(C)c2ccccc2)CCCCC1 (configuration not stated) | -4.91* | -12.2 | i | i | i | i
COCCN1C(=S)N[C@@H](c2cccc(F)c2)C(C(=O)OC)=C1C | -6.8* | -15.4 | nt | i | i | i
O=C(CSc1ccccc1F)Nc1ccc2c(c1)OCO2 | nt | nt | i | nt | nt | nt
COc1ccc(/C=C(/C(=O)c2cccs2)N2C=CC=CC2=C(C#N)C#N)cc1 | -3.61 | -29.4 | i | i | 11* | i
SMILES | Kir21 inh | hERG protect | KCNK3 inh | KCNK9 inh | KCNQ1 inh | KCNQ1 act
O=C1/C(=N\S(=O)(=O)c2cccs2)C([n+]2cccc(Cc3ccccc3)c2)=C([O-])c2ccccc21 | -0.68 | -8.1 | i | -6.59* | i | i
O=S(=O)(Nc1ccccn1)c1cc(Cl)ccc1Cl | 0.73 | -2.5 | i | i | i | i
Clc1ccc(CN2CCC(Cc3ccccc3)CC2)cc1 | -7.51* | -1.9 | i | i | i | i
C/C(=N/NC(=O)c1cc2ccccc2cc1O)C1C(=O)c2ccccc2C1=O | -1.07 | -15.5 | i | i | i | i
COc1ccc(C(CCNCc2ccc(OC(C)C)cc2)c2ccccc2OC)cc1 (configuration not stated) | -9.91* | -19.8 | i | i | 6* | i
COc1ccc(C(=O)NCCCNC(=O)c2ccccn2)cc1 | 1.06 | -5.6 | i | i | i | i
CC(Oc1ccc2c(-c3ccccc3)cc(=O)oc2c1)C(=O)N1CCC[C@@H]1C(N)=O (some centres not stated) | 2.02 | -7.0 | i | i | i | i
CCCCNc1c(-c2ccc(SC3CCCCC3)cc2)nc2ccccn12 | 0.12 | -22.6 | i | i | i | i
CCOC(=O)N1CCN(Cc2cc(=O)oc3ccc4ccccc4c23)CC1 | -0.95 | -7.2 | i | i | i | i
CCOc1ccc(NC(=S)NC2CC3CCC(C2)N3Cc2ccco2)cc1 (configuration not stated) | 1.03 | -18.4 | i | -7.18* | i | i
CC(=O)Oc1c(-c2ccc(Br)o2)oc2ccccc2c1=O | -0.31 | 40.0* | i | i | i | 113*
CCN(CC)C(=O)C(=O)c1ccn(-c2c(C)csc2C(=O)OC)c1 | 0.65 | -14.8 | i | i | i | i
COc1ccccc1NC(=O)N1CCCC1C(=O)Nc1ccc2c(c1)OCO2 (configuration not stated) | -0.68 | -13.7 | i | i | i | i
O=C(Nc1cccc(Cl)c1)c1cc(N=Nc2ccc([N+](=O)[O-])cc2Cl)ccc1O | -2.27 | -12.6 | i | i | 7* | i
COc1ccccc1NC(=O)N1CCC(NC(=O)C(Cc2ccccc2F)NC(C)=O)CC1 (configuration not stated) | 0.04 | -12.5 | i | i | i | i
CCCCNc1c(-c2ccc(SC(C)CC)cc2)nc2ccccn12 (configuration not stated) | -1.3 | -38.0 | i | -7.76* | 8* | i
c1ccc(COCCN2CCN(CCOCc3ccccc3)CC2)cc1 | 1.86 | -8.7 | i | i | i | i
O=C1NN(c2ccc(Cl)c(Cl)c2)C(=O)/C1=C/c1cccc(OC(=O)c2cccs2)c1 | -4.38* | -16.1 | nt | i | i | 12*
O=CC1=C(c2ccccc2)Oc2ccccc2O1 | -7.61* | -8.9 | i | i | 6* | i
CC(=O)NNC(=O)c1[nH]c2ccc(Cl)cc2c1-c1ccccc1 | 0.74 | -0.8 | i | i | i | i
CCOC(=O)Cc1csc(NC(=S)NC(=O)c2ccc(F)cc2)n1 | 1.17 | 1.2 | i | i | i | 8*
COc1ccc(CN2CCC(N(CCc3ccccc3)Cc3ccccc3)CC2)c(OC)c1 | -4.67* | -35.7 | i | i | i | i
Nn1c(Nc2ccc(Cl)cc2)nncc1=O | 0.09 | -12.2 | i | i | i | i

Screening data as filed in PubChem BioAssay.
